Measured values as given in ChEMBL document CHEMBL1157696, “New oxapolycyclic cage amines with NMDA receptor antagonist and trypanocidal activities” (Bioorg Med Chem, 2010).
pIC50: −log10 of the molar value. Active and inactive are the calls of the source. The calls are words filed in the database; no cut-off is given here.

Assays:
Mus musculus [1] = organism: Mus musculus; experiment: Inhibition of MAO in mouse cortex at 10 uM by tube luminometry
How it was run: (§1)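 MAO-Glo luminescent assay of non-specific MAO activity. Enzyme source was a crude mitochondrial preparation from NIH Swiss mouse cortex. Compounds tested at 10 and 50 µM.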

Glutamate NMDA receptor [2] = experiment: Antagonist activity at NMDA receptor in rat cerebellar granule neurons assessed as inhibition of NMDA-induced increase in intracellular calcium level by fluorometric assay; format: functional, cell-based
How it was run: (§2)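 Primary cerebellar granule neuron cultures on poly-L-lysine-coated glass coverslips, used after 7–14 days in vitro. Cells loaded with 6 µM Fura-2 AM for 45 min, then read fluorometrically in Locke-Hepes buffer at 37 °C under mild agitation. Cumulative increasing compound concentrations added after glutamate (100 µM, with 10 µM glycine) or NMDA challenge. Inhibition percentages fitted by variable-slope non-linear regression. At least three experiments on three culture batches.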

Trypanosoma brucei [3] = experiment: Trypanocidal activity against Trypanosoma brucei 427 bloodstream form assessed as decrease in cell density at 5 ug/mL after 48 hrs by hemocytometry; format: functional, organism-based
Glutamate NMDA receptor [4] = experiment: Antagonist activity at NMDA receptor in rat cerebellar granule neurons assessed as inhibition of glutamate-induced increase in intracellular calcium level by fluorometric assay; format: functional, cell-based; how it was run: as §2
Trypanosoma brucei [5] = experiment: Ratio of compound to amantadine activity against Trypanosoma brucei 427 bloodstream form; format: functional
Trypanosoma brucei [6] = experiment: Trypanocidal activity against Trypanosoma brucei 427 bloodstream form assessed as decrease in cell density after 48 hrs by hemocytometry; format: functional, organism-based; conditions: Trypanosoma brucei, 427, 48 h
How it was run: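 Bloodstream-form T. brucei strain 427 kept at 37 °C in modified Iscove's medium, pH 7.4. Parasites grown 48 h across a range of drug concentrations, starting at 0.5 × 10⁴ cells/mL. Densities counted by hemocytometer and expressed as percent of control growth to derive IC50 and IC90. Performed in triplicate.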

Mus musculus [7] = organism: Mus musculus; experiment: Inhibition of MAO in mouse cortex at 50 uM by tube luminometry; how it was run: as §1

| Compound | inhibition (Mus musculus [1]) | pIC50 (Glutamate NMDA receptor [2]) | Activity (Trypanosoma brucei [3]) | pIC50 (Glutamate NMDA receptor [4]) | Ratio (Trypanosoma brucei [5]) | pIC50 (Trypanosoma brucei [6]) | IC90 (Trypanosoma brucei [6]) | inhibition (Mus musculus [7]) |
| --- | --- | --- | --- | --- | --- | --- | --- | --- |
| C#CCN(C)[C@H](C)Cc1ccccc1 | 85.5% |  |  |  |  |  |  |  |
| CN(C)C12CC3CC(CC(C1)c1ccccc13)O2 |  | 5.42 | inactive | 4.41 |  |  |  |  |
| C#CCN(CC#C)C12CC3CC(CC)(CC(C1)c1ccccc13)O2 | inactive | < 3.70 |  | < 3.30 | >=10 | 4.83 | 24.1 µM | inactive |
| c1ccc(CN(Cc2ccccc2)C23CC4CC(CC(C2)c2ccccc24)O3)cc1 |  | < 3.70 | inactive | < 3.30 |  |  |  |  |
| CC12CC3CC(N)(CC(C1)c1ccccc13)O2 |  | 4.01 | inactive | 3.78 |  |  |  |  |
| NC(=O)CNC12CC3CC(CC(C1)c1ccccc13)O2 | inactive | < 3.70 | inactive | < 3.30 |  |  |  | inactive |
| CNC12CC3CC(CC(C1)c1ccccc13)O2 |  | 5.22 | inactive | 4.55 |  |  |  |  |
| CCN(CC)C12CC3CC(C)(CC(C1)c1ccccc13)O2 |  | 5.11 | inactive | 4.66 |  |  |  |  |
| CC12CC3CC(C)(C1)CC(N)(C3)C2 [MEMANTINE] |  |  |  |  |  | 4.86 | 21.4 µM |  |
| CN(C)C12CC3CC(C)(CC(C1)c1ccccc13)O2 |  | 5.41 | inactive | 5.11 |  |  |  |  |
| CCC12CC3CC(N)(CC(C1)c1ccccc13)O2 |  | < 3.70 | inactive | < 3.30 |  |  |  |  |
| C#CCNC12CC3CC(CC)(CC(C1)c1ccccc13)O2 | inactive | < 3.70 |  | < 3.30 | >=10 | 4.82 | 25.6 µM | inactive |
| C#CCN(CC#C)C12CC3CC(CC(C1)c1ccccc13)O2 | inactive | < 3.70 | inactive | < 3.30 |  |  |  | inactive |
| NC12CC3CC(CC(C1)c1ccccc13)O2 |  | 4.46 | inactive | 3.39 |  |  |  |  |
| CC(N)C12CC3CC(CC(C3)C1)C2 (stereo not given) [RIMANTADINE] |  |  |  |  |  |  | 14 µM |  |
| CN(Cc1ccccc1)C12CC3CC(CC(C1)c1ccccc13)O2 |  | < 3.70 | inactive | < 3.30 |  |  |  |  |
| c1ccc2c(c1)C1CC3CC2CC(N2CCCCC2)(C1)O3 |  | 4.52 |  | 3.77 |  |  |  |  |
| c1ccc(CCNC23CC4CC(CC(C2)c2ccccc24)O3)cc1 |  | < 3.70 | inactive | < 3.30 |  |  |  |  |
| c1ccc(CNC23CC4CC(CC(C2)c2ccccc24)O3)cc1 |  | < 3.70 | inactive | < 3.30 |  |  |  |  |
| C#CCNC12CC3CC(CC(C1)c1ccccc13)O2 | inactive | 4.47 | inactive | 3.94 |  |  |  | inactive |
| CCC12CC3CC(NCc4ccccc4)(CC(C1)c1ccccc13)O2 |  | < 3.70 |  | < 3.30 | >=10 | 4.86 | 19.9 µM |  |
| CCN(CC)C12CC3CC(CC(C1)c1ccccc13)O2 |  | 4.85 |  | 4.02 |  |  |  |  |
